# According to ChEMBL document CHEMBL1140336, “Synthesis, structure-activity relationships, and biological evaluation of fatty alcohol phosphates as lysophosphatidic acid receptor ligands, activators of PPARgamma, and inhibitors of autotaxin” (J Med Chem, 2005):
# Assays:
# [1] = molecular target: T1, Lysophosphatidic acid receptor 1 (Homo sapiens, UniProt Q92633); assay: (§1) Inhibition of LPA-induced calcium transients in RH7777 rat hepatoma cells expressing LPA1 receptor; No effect; assay type: functional, cell-based
# T1 sequence (Q92633 whole entry): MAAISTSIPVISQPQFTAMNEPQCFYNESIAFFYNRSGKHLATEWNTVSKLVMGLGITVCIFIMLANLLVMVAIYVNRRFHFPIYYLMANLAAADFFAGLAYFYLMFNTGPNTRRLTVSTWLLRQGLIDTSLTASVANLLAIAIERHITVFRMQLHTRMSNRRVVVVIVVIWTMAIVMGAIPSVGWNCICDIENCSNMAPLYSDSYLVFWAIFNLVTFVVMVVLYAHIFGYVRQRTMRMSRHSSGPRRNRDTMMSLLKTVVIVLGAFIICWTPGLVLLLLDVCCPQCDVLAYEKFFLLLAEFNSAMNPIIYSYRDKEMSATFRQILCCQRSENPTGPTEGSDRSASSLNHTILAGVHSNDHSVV
# Procedure, shortened: (§2)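 Fura-2 Ca2+ assay. RH7777 cells stably expressing LPA1, LPA2 or LPA3, or PC-3 cells (endogenous LPA1-3), seeded at 50000 cells/well on poly-D-lysine and grown overnight. Serum-starved in modified Krebs, pH 7.4, for 6-8 h (PC-3: 12 h), then Fura-2 AM loaded for 35 min. Compound added at 15 s; wells read 80-120 s. Transient taken as peak minus baseline 340/380 ratio. Antagonism: LPA 18:1 coapplied; highest concentration 30 μM.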
# [2] = molecular target: T2, Lysophosphatidic acid receptor 2 (Homo sapiens, UniProt Q9HBW0); assay: Inhibition of LPA-induced calcium transients in RH7777 rat hepatoma cells expressing LPA2 receptor; No effect; assay type: functional, cell-based; procedure, shortened: as §2
# T2 sequence (Q9HBW0 whole entry): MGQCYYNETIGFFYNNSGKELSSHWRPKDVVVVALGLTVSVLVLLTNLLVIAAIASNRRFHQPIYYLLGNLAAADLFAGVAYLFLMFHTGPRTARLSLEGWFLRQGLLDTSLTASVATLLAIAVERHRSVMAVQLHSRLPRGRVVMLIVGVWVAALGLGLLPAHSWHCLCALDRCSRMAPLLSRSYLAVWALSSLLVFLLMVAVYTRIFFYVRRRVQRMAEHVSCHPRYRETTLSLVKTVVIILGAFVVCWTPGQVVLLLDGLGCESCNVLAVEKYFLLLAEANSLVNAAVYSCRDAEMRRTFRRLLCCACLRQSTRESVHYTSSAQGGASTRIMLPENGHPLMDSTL
# [3] = molecular target: T1, Lysophosphatidic acid receptor 1; assay: (§3) Inhibition of LPA-induced calcium transients in RH7777 rat hepatoma cells expressing LPA1 receptor; assay type: functional, cell-based; procedure, shortened: as §2
# Homo sapiens [4] = organism: Homo sapiens; assay: Inhibitory concentration of compound (after 5 min of incubation) against LPA human platelets
# [5] = molecular target: T2, Lysophosphatidic acid receptor 2; assay: Inhibition of LPA-induced calcium transients in RH7777 rat hepatoma cells expressing LPA2 receptor;No effect; assay type: functional, cell-based; procedure, shortened: as §2
# [6] = molecular target: T3, Lysophosphatidic acid receptor 3 (Homo sapiens, UniProt Q9UBY5); assay: Inhibition of LPA-induced calcium transients in RH7777 rat hepatoma cells expressing LPA3 receptor; No effect; assay type: functional, cell-based; procedure, shortened: as §2
# T3 sequence (Q9UBY5 whole entry): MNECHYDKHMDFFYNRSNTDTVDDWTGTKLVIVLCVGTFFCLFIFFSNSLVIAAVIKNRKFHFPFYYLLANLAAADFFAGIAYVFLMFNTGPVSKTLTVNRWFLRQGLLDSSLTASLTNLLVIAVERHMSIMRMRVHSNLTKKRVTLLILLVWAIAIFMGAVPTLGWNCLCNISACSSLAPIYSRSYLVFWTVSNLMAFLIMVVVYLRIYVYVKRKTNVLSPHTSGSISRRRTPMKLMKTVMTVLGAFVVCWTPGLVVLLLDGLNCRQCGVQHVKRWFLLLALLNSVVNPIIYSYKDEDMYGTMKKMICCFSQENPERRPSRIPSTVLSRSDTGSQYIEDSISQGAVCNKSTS
# [7] = molecular target: T3, Lysophosphatidic acid receptor 3; assay: Binding affinity for Lysophosphatidic acid receptor 3 expressed in RH7777 rat hepatoma cells; assay type: cell-based; procedure, shortened: as §2
# Homo sapiens [8] = organism: Homo sapiens; assay: (§4) Concentration of compound (after 5 min of addition) that induce LPA expressed in human platelets; assay type: functional
# Procedure, shortened: (§5)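 Washed human platelets, aspirin-treated and isolated with apyrase, at 4 × 10^5/μL in HEPES buffer pH 7.4, stirred at 37 °C. Lipids given as BSA complexes (4:1). Shape change read as the fall in light transmission in an aggregometer. […] Mean ± SD across different donors.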
# [9] = molecular target: T1, Lysophosphatidic acid receptor 1; assay: Binding affinity for Lysophosphatidic acid receptor 1 expressed in RH7777 rat hepatoma cells; assay type: cell-based; procedure, shortened: as §2
# Homo sapiens [10] = organism: Homo sapiens; assay: Maximal shape change of human platelets induced by the compound; assay type: functional; procedure, shortened: as §5
# [11] = molecular target: T3, Lysophosphatidic acid receptor 3; assay: (§6) Inhibition of LPA-induced calcium transients in RH7777 rat hepatoma cells expressing LPA3 receptor; assay type: functional, cell-based; procedure, shortened: as §2
# [12] = Inhibition of LPA-induced calcium transients in PC-3 cells; assay type: functional, cell-based, Homo sapiens
# Procedure, shortened: (§7)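 PC-3 human prostate cancer cells, which express LPA1-3 endogenously, 50000 cells/well. Serum-starved 12 h in modified Krebs, loaded with Fura-2 AM, read in a FlexStation. Ca2+ transient = 340/380 ratio peak minus baseline. Agonism (Emax as % of maximal LPA 18:1 response) and inhibition of LPA-induced transients were measured.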
# [13] = Binding affinity for Lysophosphatidic acid receptor in PC-3 cells; assay type: cell-based, Homo sapiens; procedure, shortened: as §2
# [14] = molecular target: T2, Lysophosphatidic acid receptor 2; assay: (§8) Inhibition of LPA-induced calcium transients in RH7777 rat hepatoma cells expressing LPA2 receptor; assay type: functional, cell-based; procedure, shortened: as §2
# [15] = molecular target: T1, Lysophosphatidic acid receptor 1; assay: as §1; assay type: functional, cell-based; remark: listed apart in the source
# [16] = molecular target: T2, Lysophosphatidic acid receptor 2; assay: Binding affinity for Lysophosphatidic acid receptor 2 expressed in RH7777 rat hepatoma cells; assay type: cell-based
# [17] = molecular target: T2, Lysophosphatidic acid receptor 2; assay: as §8; assay type: functional, cell-based; remark: listed apart in the source
# [18] = molecular target: T1, Lysophosphatidic acid receptor 1; assay: Inhibition of LPA-induced calcium transients in RH7777 rat hepatoma cells expressing LPA1 receptor; Not effect; assay type: functional, cell-based; procedure, shortened: as §2
# [19] = molecular target: T3, Lysophosphatidic acid receptor 3; assay: as §6; assay type: functional, cell-based; remark: listed apart in the source
# [20] = Percent maximal efficacy in PC-3 cells; assay type: functional, Homo sapiens; procedure, shortened: as §7
# [21] = molecular target: T1, Lysophosphatidic acid receptor 1; assay: as §3; assay type: functional, cell-based; remark: listed apart in the source
# [22] = Inhibition of LPA expressed in PC-3 cells; No effect; assay type: functional, cell-based, Homo sapiens; procedure, shortened: as §2
# [23] = Inhibition of LPA-induced calcium transients in PC-3 cells; No effect; assay type: functional, cell-based, Homo sapiens; procedure, shortened: as §2
# [24] = molecular target: T1, Lysophosphatidic acid receptor 1; assay: Maximal efficacy in induction of [Ca2+] transients in RH7777 rat hepatoma cells expressing LPA1 receptor; assay type: functional, cell-based
# Procedure, shortened: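 Agonist mode in RH7777 cells stably expressing the named LPA receptor, serum-starved 6-8 h, Fura-2 AM loaded. Increasing compound concentrations were added alone and the Ca2+ transient was read as the 340/380 ratio peak minus baseline. Emax = compound maximal response as a percentage of the LPA 18:1 maximal response.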
# Homo sapiens [25] = organism: Homo sapiens; assay: as §4; assay type: functional; remark: listed apart in the source
# [26] = Homo sapiens, PC-3, read-out: IC50
Compound,EC50 [1],EC50 [2],IC50 [3],EC50 [6],Ki [7],Emax (Homo sapiens [10]),IC50 [11],IC50 [2],"IC50 [12, 26]",Ki [13],IC50 [15],also measured
CCCCCCCCCCCCCCOP(=O)(O)O [PHOSPHORIC ACID MONOTETRADECYL ESTER],Not Active,Not Active,2300 nM,Not Active,211 nM,87%,422 nM,,,,,IC50 (Homo sapiens [4]): 420 nM; IC50 [5]: Not Active; EC50 (Homo sapiens [8]): 430 nM; Ki [9]: 1080 nM
CCCCC/C=C/CCCOP(=O)(O)O,Not Active,,> 10000 nM,Not Active,370 nM,,830 nM,Not Active,1300 nM,735 nM,,EC50 [14]: > 10000 nM
CCCCCCCCCCCCCCOP(O)(O)=S [THIOPHOSPHORIC ACID TETRADECYL ESTER],Not Active,,,Not Active,,,,Not Active,,,Not Active,EC50 [12]: Not Active; IC50 ([12]; pc-3): Not Active
Cc1noc(-c2ccc(CSCCC(=O)O)cc2)c1NC(=O)OC(C)c1ccccc1Cl (stereo not given),Not Active,Not Active,762 nM,Not Active,148 nM,,301 nM,Not Active,3380 nM,1740 nM,,Ki ([16]; rh7777): Not Active; Ki [9]: 425 nM
CC/C=C/CCCCCCCCCCOP(=O)(O)O,Not Active,,,Not Active,40 nM,,103 nM,Not Active,,,,EC50 [17]: 4100 nM
CCCCCCCC(=O)OC[C@H](COP(=O)(O)OP(=O)(O)O)OC(=O)CCCCCCC,,Not Active,5500 nM,Not Active,202 nM,,454 nM,Not Active,,,,EC50 [18]: Not Active; Ki [9]: 4300 nM
CCCCCCCC/C=C/CCCCCCCC(=O)OCC(O)COP(=O)(O)O (stereo not given) [OLEOYL],,,,,,120%,,,,,,EC50 (Homo sapiens [8]): 9 nM
CCCCCCCC/C=C/CCCCCCCCOP(O)(O)=S,,,,,,1.12%,,Not Active,,,Not Active,EC50 [19]: 546 nM; IC50 (Homo sapiens [4]): 18 nM; IC50 [6]: Not Active; EC50 [17]: 244 nM; Emax [20]: 30%; EC50 (Homo sapiens [8]): 16 nM; EC50 [21]: 193 nM
CCCCCCCCCCOP(O)(O)=S [THIOPHOSPHORIC ACID DECYL ESTER],Not Active,,,Not Active,,,,Not Active,1220 nM,521 nM,Not Active,
CCCCCCCCCCCCCCP(=O)(O)O,Not Active,Not Active,~10000 nM,Not Active,1120 nM,0%,3100 nM,,9670 nM,4620 nM,,IC50 (Homo sapiens [4]): 33000 nM; Ki ([16]; read-out: Ki): 3550 nM; IC50 [14]: 5500 nM
CCCCCCCCCCCCCCCCCCP(=O)(O)O,Not Active,Not Active,,Not Active,,,,Not Active,,,Not Active,IC50 [22]: Not Active; IC50 [6]: Not Active; EC50 [23]: Not Active
CCCC/C=C/CCCCCCCCOP(=O)(O)O,Not Active,,,Not Active,58 nM,,96 nM,Not Active,241 nM,123 nM,,EC50 [17]: 397 nM
CCCCCCCCCCCCP(=O)(O)O,Not Active,Not Active,,Not Active,303 nM,,654 nM,Not Active,2640 nM,1270 nM,Not Active,
CCCCCCCCCCCCOP(O)(O)=S [THIOPHOSPHORIC ACID DODECYL ESTER],Not Active,,,Not Active,,,,Not Active,2840 nM,1300 nM,Not Active,
CCCCCCCCCCCCCCCC(=O)N[C@@H](COP(=O)(O)O)C(=O)O,,Not Active,,,,,,Not Active,,,,EC50 [19]: 1600 nM; IC50 [6]: Not Active; Emax [20]: 42%; Emax [24]: 100%; EC50 [21]: 1850 nM
CCCCCCCCCCCCCCCC(=O)OC[C@@H](O)COP(=O)(O)O,,,,,,120%,,,,,,IC50 (Homo sapiens [4]): 17 nM; EC50 (Homo sapiens [8]): 10 nM
CC/C=C/CCCCCCCCOP(=O)(O)O,Not Active,,> 10000 nM,Not Active,27 nM,89%,32 nM,Not Active,916 nM,390 nM,,IC50 (Homo sapiens [4]): 700 nM; EC50 [14]: 717 nM; EC50 (Homo sapiens [8]): 1500 nM
CCCCCCCCCCP(=O)(O)O,Not Active,Not Active,,Not Active,680 nM,,1200 nM,Not Active,3120 nM,1500 nM,Not Active,
CC/C=C/CCCCCCCCOP(O)(O)=S,Not Active,,,Not Active,14 nM,73%,27 nM,Not Active,2970 nM,1460 nM,Not Active,EC50 (Homo sapiens [25]): 1000 nM; IC50 (Homo sapiens [4]): 700 nM; EC50 [17]: 677 nM; Emax [20]: 27%
CCCCCCCCCCCCOP(=O)(O)O [PHOSPHORIC ACID MONODODECYL ESTER],Not Active,,2800 nM,Not Active,61 nM,94%,128 nM,Not Active,,,,IC50 (Homo sapiens [4]): 160 nM; EC50 (Homo sapiens [8]): 250 nM; Ki [9]: 1350 nM
CCCCCCCCCCCCCCC(F)(F)P(=O)(O)O,Not Active,,,Not Active,,,,Not Active,,,,
C=CCCCCCCCCOP(O)(O)=S,Not Active,,,Not Active,,,,Not Active,1000 nM,533 nM,Not Active,EC50 [17]: > 10000 nM
CCCC/C=C/CCCCCCCCOP(O)(O)=S,Not Active,,,Not Active,14 nM,,28 nM,Not Active,938 nM,397 nM,Not Active,EC50 [17]: 480 nM; Emax [20]: 40%
C=CCCCCCCCCOP(=O)(O)O,Not Active,,> 10000 nM,Not Active,,,,Not Active,1510 nM,574 nM,,
CCCCCCCC/C=C/CCCCCCCCOP(=O)(O)O,Not Active,Not Active,,Not Active,,,,Not Active,,,Not Active,IC50 [6]: Not Active; Emax [20]: 11%
CCCCCCCCCCOP(=O)(O)O [PHOSPHORIC ACID MONODECYL ESTER],Not Active,,,Not Active,121 nM,,384 nM,Not Active,,,Not Active,
